Measured values reported in ChEMBL document CHEMBL1212913, “Quinazolin-4-one derivatives: A novel class of noncompetitive NR2C/D subunit-selective N-methyl-D-aspartate receptor antagonists” (J Med Chem, 2010).

Experiments:
Glutamate receptor 1 = Glutamate receptor 1 (Rattus norvegicus, UniProt P19490); assay: Antagonist activity at rat recombinant GLuR1 expressed in Xenopus oocytes assessed as inhibition of glutamate-induced current by two-electrode voltage-clamp electrophysiology; format: functional, cell-based, Oocyte
Summary of the method: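 Two-electrode voltage clamp at −40 mV on Xenopus oocytes expressing rat GluR1, perfused with 90 NaCl, 1.0 KCl, 0.5 BaCl2, 0.005 EDTA, 10 HEPES (mM), pH 7.4, 23°C; activated by 100 μM glutamate. From 20 mM DMSO stocks, 5-7 concentrations, ≥4 oocytes each. Hill fit to mean composite curves normalized to control, minimum usually fixed at 0. Response >75% at 100 μM reported as >300 μM.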

Rattus norvegicus [1] = species on record: Rattus norvegicus; assay: Selectivity ratio of IC50 for rat recombinant NR1-NR2A receptor to IC50 for rat recombinant NR1-NR2D receptor
Summary of the method: (§1)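 Ratio of fitted IC50 values, either NR2A/NR2D or GluR1/NR2D, from two-electrode voltage-clamp Hill fits in oocytes. Where noted, calculated from IC50 values rounded to the nearest μM.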

[2] = target: Ionotropic glutamate receptor NMDA 1/2D (Rattus norvegicus, UniProt P35439+Q62645); assay: Antagonist activity at rat recombinant NR1-NR2D receptor expressed in Xenopus oocytes at holding potential of -40mV by two-electrode voltage-clamp electrophysiology; format: functional, cell-based, Oocyte
Summary of the method: (§2)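 Oocytes expressing rat NR1-1a with NR2A, NR2B, NR2C or NR2D, clamped at −40 mV in Ba2+/HEPES recording solution pH 7.4, 23°C. Current evoked by 100 μM glutamate plus 30 μM glycine. Final DMSO 0.05-0.5%, 5-7 inhibitor concentrations, ≥4 oocytes each. IC50 from Hill fit of normalized mean composite data. Some NR2A oocytes given BAPTA-AM or K-BAPTA.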

Rattus norvegicus [3] = species on record: Rattus norvegicus; assay: Selectivity ratio of IC50 for rat recombinant GLuR1 to IC50 for rat recombinant NR1-NR2D receptor; summary of the method: as §1
[4] = target: Glutamate NMDA receptor; Grin1/Grin2c (Rattus norvegicus, UniProt P35439+Q00961); assay: Antagonist activity at rat recombinant NR1-NR2C receptor expressed in Xenopus oocytes at holding potential of -40mV by two-electrode voltage-clamp electrophysiology; format: functional, cell-based, Oocyte
Summary of the method: as §2, with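 “data. […]” for “data.”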

[5] = target: Glutamate NMDA receptor; Grin1/Grin2b (Rattus norvegicus, UniProt P35439+Q00960); assay: Antagonist activity at rat recombinant NR1-NR2B receptor expressed in Xenopus oocytes at holding potential of -40mV by two-electrode voltage-clamp electrophysiology; format: functional, cell-based, Oocyte; conditions: read-out: IC50
Summary of the method: as §2, with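 “data. […]” for “data.”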

[6] = target: Glutamate NMDA receptor; Grin1/Grin2a (Rattus norvegicus, UniProt P35439+Q00959); assay: Antagonist activity at rat recombinant NR1-NR2A receptor expressed in Xenopus oocytes at holding potential of -40mV by two-electrode voltage-clamp electrophysiology; format: functional, cell-based, Oocyte; conditions: read-out: IC50
Summary of the method: as §2, with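 “data. […]” for “data.”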

Glutamate NMDA receptor; Grin1/Grin2b, sequence (Q00960 whole entry, other chains not shown): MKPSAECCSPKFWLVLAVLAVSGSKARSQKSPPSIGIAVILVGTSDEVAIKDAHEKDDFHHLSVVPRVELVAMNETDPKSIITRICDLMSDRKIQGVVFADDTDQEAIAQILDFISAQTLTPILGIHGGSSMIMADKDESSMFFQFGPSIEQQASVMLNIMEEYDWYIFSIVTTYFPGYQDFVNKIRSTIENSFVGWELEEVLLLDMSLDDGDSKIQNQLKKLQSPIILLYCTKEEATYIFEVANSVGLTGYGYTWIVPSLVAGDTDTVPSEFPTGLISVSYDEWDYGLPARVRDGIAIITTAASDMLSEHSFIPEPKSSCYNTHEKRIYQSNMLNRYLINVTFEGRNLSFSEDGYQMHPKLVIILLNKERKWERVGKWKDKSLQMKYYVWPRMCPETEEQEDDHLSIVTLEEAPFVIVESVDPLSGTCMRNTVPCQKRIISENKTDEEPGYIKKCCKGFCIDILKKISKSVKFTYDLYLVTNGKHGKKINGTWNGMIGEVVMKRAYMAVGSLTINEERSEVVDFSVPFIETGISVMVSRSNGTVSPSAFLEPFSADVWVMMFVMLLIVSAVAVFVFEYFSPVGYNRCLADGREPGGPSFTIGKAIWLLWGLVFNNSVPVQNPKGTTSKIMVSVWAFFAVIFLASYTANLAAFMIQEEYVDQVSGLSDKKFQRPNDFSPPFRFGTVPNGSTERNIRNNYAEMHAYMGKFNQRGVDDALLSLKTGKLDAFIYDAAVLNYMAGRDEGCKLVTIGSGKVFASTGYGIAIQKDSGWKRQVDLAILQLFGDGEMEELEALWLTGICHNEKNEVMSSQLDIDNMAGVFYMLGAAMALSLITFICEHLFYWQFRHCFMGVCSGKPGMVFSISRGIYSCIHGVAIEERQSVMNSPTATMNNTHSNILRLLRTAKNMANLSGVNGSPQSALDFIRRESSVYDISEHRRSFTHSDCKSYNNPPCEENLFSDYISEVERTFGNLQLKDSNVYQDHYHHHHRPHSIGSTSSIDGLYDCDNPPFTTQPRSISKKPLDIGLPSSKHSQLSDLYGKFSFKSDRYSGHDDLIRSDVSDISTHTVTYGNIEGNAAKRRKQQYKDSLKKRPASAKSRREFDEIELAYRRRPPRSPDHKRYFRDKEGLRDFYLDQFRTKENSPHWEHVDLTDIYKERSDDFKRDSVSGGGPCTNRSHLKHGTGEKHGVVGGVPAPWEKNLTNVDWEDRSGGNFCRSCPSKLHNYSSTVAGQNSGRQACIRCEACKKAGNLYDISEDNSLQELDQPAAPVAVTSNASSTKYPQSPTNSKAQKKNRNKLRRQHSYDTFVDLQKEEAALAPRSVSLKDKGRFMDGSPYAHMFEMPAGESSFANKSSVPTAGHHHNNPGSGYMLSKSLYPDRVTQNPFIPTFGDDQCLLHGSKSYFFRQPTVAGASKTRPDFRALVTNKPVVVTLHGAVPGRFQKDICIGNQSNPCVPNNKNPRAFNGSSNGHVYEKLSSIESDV
Glutamate receptor 1, sequence (P19490 whole entry, the tested form may be a part): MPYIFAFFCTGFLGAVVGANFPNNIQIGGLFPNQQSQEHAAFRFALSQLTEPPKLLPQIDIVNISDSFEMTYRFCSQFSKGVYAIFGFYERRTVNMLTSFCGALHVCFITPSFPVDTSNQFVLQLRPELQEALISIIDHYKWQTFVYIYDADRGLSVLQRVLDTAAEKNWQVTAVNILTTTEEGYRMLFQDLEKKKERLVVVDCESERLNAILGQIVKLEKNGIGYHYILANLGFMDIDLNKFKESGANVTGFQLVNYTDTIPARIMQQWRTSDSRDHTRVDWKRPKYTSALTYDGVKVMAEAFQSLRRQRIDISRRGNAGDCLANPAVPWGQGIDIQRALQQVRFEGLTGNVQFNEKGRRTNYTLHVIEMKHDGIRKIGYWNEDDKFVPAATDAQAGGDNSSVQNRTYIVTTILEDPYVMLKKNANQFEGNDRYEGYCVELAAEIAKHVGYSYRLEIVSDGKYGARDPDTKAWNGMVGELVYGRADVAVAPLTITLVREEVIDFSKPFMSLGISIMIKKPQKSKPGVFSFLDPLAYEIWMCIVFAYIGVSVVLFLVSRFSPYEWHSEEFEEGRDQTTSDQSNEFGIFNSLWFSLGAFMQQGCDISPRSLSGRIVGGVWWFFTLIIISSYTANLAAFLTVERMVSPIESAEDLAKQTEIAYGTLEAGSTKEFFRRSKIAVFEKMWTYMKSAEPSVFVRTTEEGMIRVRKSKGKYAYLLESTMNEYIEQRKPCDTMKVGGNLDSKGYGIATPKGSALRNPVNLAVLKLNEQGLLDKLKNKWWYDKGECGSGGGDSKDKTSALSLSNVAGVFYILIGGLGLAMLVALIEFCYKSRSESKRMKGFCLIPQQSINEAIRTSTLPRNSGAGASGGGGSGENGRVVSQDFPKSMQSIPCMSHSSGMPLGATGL
Glutamate NMDA receptor; Grin1/Grin2a, sequence (Q00959 whole entry, other chains not shown): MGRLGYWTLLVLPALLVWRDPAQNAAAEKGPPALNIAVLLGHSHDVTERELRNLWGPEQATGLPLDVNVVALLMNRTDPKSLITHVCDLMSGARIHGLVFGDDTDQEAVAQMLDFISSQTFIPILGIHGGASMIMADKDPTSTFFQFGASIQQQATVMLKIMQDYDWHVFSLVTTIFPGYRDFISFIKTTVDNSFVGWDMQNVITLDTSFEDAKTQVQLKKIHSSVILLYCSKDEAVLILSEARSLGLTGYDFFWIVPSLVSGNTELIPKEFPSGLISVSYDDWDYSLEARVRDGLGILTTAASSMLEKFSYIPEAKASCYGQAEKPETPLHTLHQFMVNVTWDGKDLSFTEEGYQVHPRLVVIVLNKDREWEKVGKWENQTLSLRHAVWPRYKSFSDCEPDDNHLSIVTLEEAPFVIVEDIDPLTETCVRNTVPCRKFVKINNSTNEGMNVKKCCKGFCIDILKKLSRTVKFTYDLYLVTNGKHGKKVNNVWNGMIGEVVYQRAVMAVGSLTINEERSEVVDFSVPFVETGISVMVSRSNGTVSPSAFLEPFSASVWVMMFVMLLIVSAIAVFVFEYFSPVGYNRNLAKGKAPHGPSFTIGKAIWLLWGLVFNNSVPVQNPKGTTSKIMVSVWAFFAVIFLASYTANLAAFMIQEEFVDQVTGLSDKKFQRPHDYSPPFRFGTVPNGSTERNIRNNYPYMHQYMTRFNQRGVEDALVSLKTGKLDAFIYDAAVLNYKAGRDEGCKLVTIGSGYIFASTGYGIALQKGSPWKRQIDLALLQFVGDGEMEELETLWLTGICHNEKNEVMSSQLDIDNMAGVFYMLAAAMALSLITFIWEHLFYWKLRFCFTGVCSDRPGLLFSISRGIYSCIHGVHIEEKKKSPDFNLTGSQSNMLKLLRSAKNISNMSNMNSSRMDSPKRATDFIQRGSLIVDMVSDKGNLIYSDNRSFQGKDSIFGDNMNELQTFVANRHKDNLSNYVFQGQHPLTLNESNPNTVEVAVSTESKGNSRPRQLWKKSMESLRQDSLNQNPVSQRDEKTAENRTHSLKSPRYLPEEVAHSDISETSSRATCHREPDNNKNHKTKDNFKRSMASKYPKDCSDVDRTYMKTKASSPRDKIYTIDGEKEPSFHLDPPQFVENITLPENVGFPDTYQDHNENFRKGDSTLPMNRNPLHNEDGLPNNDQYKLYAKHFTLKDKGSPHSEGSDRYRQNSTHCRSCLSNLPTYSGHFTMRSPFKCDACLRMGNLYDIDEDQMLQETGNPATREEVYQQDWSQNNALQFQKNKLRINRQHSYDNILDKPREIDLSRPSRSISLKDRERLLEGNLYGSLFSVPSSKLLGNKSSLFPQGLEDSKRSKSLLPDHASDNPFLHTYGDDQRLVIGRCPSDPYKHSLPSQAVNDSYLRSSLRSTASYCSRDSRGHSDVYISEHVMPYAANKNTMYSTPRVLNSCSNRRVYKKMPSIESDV
Glutamate NMDA receptor; Grin1/Grin2c, sequence (Q00961 whole entry, other chains not shown): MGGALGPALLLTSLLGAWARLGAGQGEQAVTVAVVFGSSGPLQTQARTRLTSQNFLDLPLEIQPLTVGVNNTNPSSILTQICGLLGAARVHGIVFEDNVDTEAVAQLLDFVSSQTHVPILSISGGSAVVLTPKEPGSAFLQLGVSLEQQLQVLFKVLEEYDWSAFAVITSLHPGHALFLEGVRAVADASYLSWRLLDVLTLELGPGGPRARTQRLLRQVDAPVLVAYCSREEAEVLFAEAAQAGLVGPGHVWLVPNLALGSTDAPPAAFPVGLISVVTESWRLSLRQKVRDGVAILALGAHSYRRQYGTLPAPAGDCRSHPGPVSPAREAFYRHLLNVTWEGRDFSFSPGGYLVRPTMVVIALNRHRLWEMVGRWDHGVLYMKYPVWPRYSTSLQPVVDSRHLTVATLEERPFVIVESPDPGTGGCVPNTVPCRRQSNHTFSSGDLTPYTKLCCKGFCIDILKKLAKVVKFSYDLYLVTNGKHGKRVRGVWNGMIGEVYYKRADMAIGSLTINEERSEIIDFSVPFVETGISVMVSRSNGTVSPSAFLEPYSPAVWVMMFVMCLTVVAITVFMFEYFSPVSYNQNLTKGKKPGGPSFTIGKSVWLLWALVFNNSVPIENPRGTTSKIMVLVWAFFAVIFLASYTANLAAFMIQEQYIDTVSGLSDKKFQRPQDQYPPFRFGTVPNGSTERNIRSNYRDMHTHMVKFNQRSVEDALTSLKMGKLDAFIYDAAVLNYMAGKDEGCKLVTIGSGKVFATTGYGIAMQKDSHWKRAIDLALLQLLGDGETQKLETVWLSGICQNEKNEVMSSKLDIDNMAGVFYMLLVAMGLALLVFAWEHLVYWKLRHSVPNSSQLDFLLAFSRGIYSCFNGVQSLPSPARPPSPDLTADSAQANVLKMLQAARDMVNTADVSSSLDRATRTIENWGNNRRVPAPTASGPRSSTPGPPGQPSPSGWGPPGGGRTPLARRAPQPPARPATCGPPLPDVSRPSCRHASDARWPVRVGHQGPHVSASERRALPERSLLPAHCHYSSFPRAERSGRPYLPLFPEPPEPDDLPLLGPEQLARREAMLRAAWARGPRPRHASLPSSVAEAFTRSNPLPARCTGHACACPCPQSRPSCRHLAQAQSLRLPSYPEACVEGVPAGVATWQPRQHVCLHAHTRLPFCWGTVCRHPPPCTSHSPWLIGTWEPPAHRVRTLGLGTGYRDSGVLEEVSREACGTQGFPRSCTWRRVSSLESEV

SMILES | IC50 (Glutamate receptor 1) [µM] | Ratio IC50 (Rattus norvegicus [1]) | IC50 [2] [µM] | Ratio IC50 (Rattus norvegicus [3]) | IC50 [4] [µM] | IC50 [5] [µM] | IC50 [6] [µM]
O=C(O)c1ccc(-n2c(/C=C/c3cccc([N+](=O)[O-])c3)nc3ccc(-c4cccs4)cc3c2=O)cc1 | 280 | 52 | 3 | 93 | 5 | 129 | 157
O=c1c2cc(I)ccc2nc(/C=C/c2cccnc2)n1-c1ccc([N+](=O)[O-])cc1 | > 300 | 1 | 218 | 1 | 204 | > 300 | > 300
COc1ccc2nc(/C=C/c3cccc([N+](=O)[O-])c3)n(-c3ccc(C(=O)O)cc3)c(=O)c2c1 | > 300 | 76 | 3 | > 100 | 6 | > 300 | 229
O=C(O)c1cccc(-n2c(/C=C/c3cccnc3)nc3ccc(I)cc3c2=O)c1 | 64 | 11 | 4 | 16 | 7 | 49 | 45
CN(C)c1ccc(/C=C/c2nc3ccccc3c(=O)n2-c2ccc(C(=O)O)cc2)cc1 | > 300 | > 5 | 53 | > 5 | 63 | > 300 | > 300
COC(=O)c1cccc(/C=C/c2nc3ccc(OC)cc3c(=O)n2-c2ccc(C(=O)O)cc2)c1 | 41 | 13 | 6 | 7 | 15 | 39 | 80
COc1cccc(-n2c(/C=C/c3cccnc3)nc3ccc(I)cc3c2=O)c1 | > 300 | 1 |  | 1 | > 300 | > 300 | > 300
O=C(O)c1ccc(-n2c(/C=C/c3cccc([N+](=O)[O-])c3)nc3cc(Cl)ccc3c2=O)cc1 | 41 | 2 | 15 | 3 | 16 | 52 | 32
COc1ccccc1-n1c(/C=C/c2cccnc2)nc2ccc(I)cc2c1=O | 199 | 10 | 3 | 66 | 3 | 30 | 31
COC(=O)c1ccc(-n2c(/C=C/c3cccc([N+](=O)[O-])c3)nc3ccc(OC)cc3c2=O)cc1 | 138 | 6 | 38 | 4 | 39 | 46 | 218
O=C(O)c1ccc(-n2c(/C=C/c3ccc(N4CCOCC4)cc3)nc3ccccc3c2=O)cc1 | > 300 | 1 | 171 | 1 | 284 | 122 | > 300
O=C(O)c1ccc(-n2c(/C=C/c3cccnc3)nc3ccc(I)cc3c2=O)cc1 | 61 | 7 | 4 | 15 | 6 | 31 | 26
O=C(O)c1ccc(-n2c(/C=C/c3cccc([N+](=O)[O-])c3)nc3c(Cl)cc(Cl)cc3c2=O)cc1 | > 300 | 22 | 10 | 30 | 16 | 109 | 224
O=c1c2cc(I)ccc2nc(/C=C/c2cccnc2)n1-c1ccccc1[N+](=O)[O-] | > 300 | 41 | 5 | 60 | 19 | 105 | 206
Cc1ccccc1-n1c(/C=C/c2cccnc2)nc2ccc(I)cc2c1=O | 83 | > 12 | 25 | 3 | 70 | 156 | > 300
O=C(O)c1ccc(-n2c(/C=C/c3ccccc3)nc3ccc(I)cc3c2=O)cc1 | 23 | 13 | 4 | 6 | 13 | 66 | 53
O=C(O)c1ccc(-n2c(/C=C/c3ccc(OC(F)F)cc3)nc3ccccc3c2=O)cc1 | 208 | 3 | 22 | 9 | 33 | 89 | 73
CSc1ccc(/C=C/c2nc3ccccc3c(=O)n2-c2ccc(C(=O)O)cc2)cc1 | 244 | 10 | 22 | 11 | 42 | 79 | 211
O=C(O)c1ccc(-n2c(/C=C/c3ccccc3O)nc3ccccc3c2=O)cc1 | 36 | 1 | 18 | 2 |  | 18 | 20

The next lines start with the values.

IC50 (Glutamate receptor 1) [µM] | Ratio IC50 (Rattus norvegicus [1]) | IC50 [2] [µM] | Ratio IC50 (Rattus norvegicus [3]) | IC50 [4] [µM] | IC50 [5] [µM] | IC50 [6] [µM] | SMILES
> 300 | 1 | 213 | 1 | 281 | > 300 |  | O=C(O)c1ccc(-n2c(/C=C/c3cccc([N+](=O)[O-])c3)nc3cc4c(cc3c2=O)OCCO4)cc1
289 | 16 | 13 | 22 | 24 | > 300 | 208 | COc1ccc2nc(/C=C/c3cccc([N+](=O)[O-])c3)n(-c3cccc(C(=O)O)c3)c(=O)c2c1
87 | 6 | 9 | 10 | 12 | 243 | 56 | O=C(O)c1ccc(-n2c(/C=C/c3cccc([N+](=O)[O-])c3)nc3c(Cl)cccc3c2=O)cc1
131 | 5 | 4 | 33 | 4 | 30 | 19 | O=C(O)c1ccc(-n2c(/C=C/c3cccc([N+](=O)[O-])c3)nc3ccc(/C=C/c4ccccc4)cc3c2=O)cc1
96 | 24 | 10 | 10 | 43 | > 300 | 237 | O=C(O)c1ccc(-n2c(/C=C/c3cccc([N+](=O)[O-])c3)nc3ccc(O)cc3c2=O)cc1
21 | 8 | 1 | 21 | 2 | 11 | 8 | O=C(O)c1cccc(-n2c(/C=C/c3cccc([N+](=O)[O-])c3)nc3ccc(I)cc3c2=O)c1
4 | 6 | 2 | 2 | 2 | 5 | 11 | O=C(O)c1ccc(-n2c(/C=C/c3cccc([N+](=O)[O-])c3)nc3cc4ccccc4cc3c2=O)cc1
82 | 4 | 6 | 14 | 22 | 68 | 25 | O=C(O)c1ccc(-n2c(/C=C/c3cccc4ccccc34)nc3ccccc3c2=O)cc1
103 | 6 | 11 | 9 | 20 | 36 | 63 | COc1ccc2cc(/C=C/c3nc4ccccc4c(=O)n3-c3ccc(C(=O)O)cc3)ccc2c1
22 | 1 | 12 | 2 |  | 26 | 13 | O=C(O)c1ccc(-n2c(/C=C/c3cccc(C(F)(F)F)c3)nc3ccccc3c2=O)cc1
27 | 6 | 2 | 14 | 5 | 15 | 12 | Cc1ccc2nc(/C=C/c3cccc([N+](=O)[O-])c3)n(-c3ccc(C(=O)O)cc3)c(=O)c2c1
110 | 1 | 36 | 3 |  | 35 | 38 | O=C(O)c1ccc(-n2c(/C=C/c3ccc(O)cc3)nc3ccccc3c2=O)cc1
